Experimental data: ChEMBL document CHEMBL1156621, “Synthesis and cellular effects of cycloterpenals: cyclohexadienal-based activators of neurite outgrowth” (2008)
The source made the active and inactive calls. The rule behind the calls is not given here.

Experiments:
Jurkat = assay: Growth inhibition of human Jurkat T cells at 1 ug/mL after 24 hrs; type: functional, cell-based
Outline: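 Cells kept in RPMI 1640 with 10% FBS at 37 °C, 5% CO₂. Harvested, counted and seeded at 200,000 cells/well (1 mL) in 48-well plates, then compound added. After 24 h incubation the cells were pelleted, washed in PBS and lysed. Lysate relative fluorescence measured on a fluorometer.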

Escherichia coli = assay: Antibacterial activity against Escherichia coli after 16 hrs; type: functional
Saccharomyces cerevisiae = assay: Antifungal activity against Saccharomyces cerevisiae after 16 hrs; type: functional
Bacillus subtilis = assay: Antibacterial activity against Bacillus subtilis after 16 hrs; type: functional
PC-12 [1] = assay: Induction of neurite outgrowth in rat PC12 cells assessed as neural extensions at 1 ug/mL after 5 days; type: functional, cell-based
Outline: (§1)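 Rat PC12 cells (ATCC CRL 1721) grown on collagen Type IV in RPMI 1640 with 10% heat-inactivated horse serum and 5% FBS, 37 °C, 5% CO₂. Seeded at 10,000 cells/well in collagen IV 96-well plates and allowed to adhere 24 h before compound. Tested in duplicate at final 100, 10 and 1 μg/mL; absolute EtOH as control. Neurite outgrowth and intercellular connections scored visually over 2 weeks.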

PC-12 [2] = assay: Induction of neurite outgrowth in rat PC12 cells at 1 ug/mL after 6 days; type: functional, cell-based; outline: as §1
PC-12 [3] = assay: Induction of neurite outgrowth in rat PC12 cells at 10 ug/mL after 7 days; type: functional, cell-based; outline: as §1

Row | MIC (Escherichia coli) | MIC (Saccharomyces cerevisiae) | MIC (Bacillus subtilis) | SMILES | Activity (Jurkat) | Activity (PC-12 [1]) | Activity (PC-12 [2]) | Activity (PC-12 [3])
1 | > 100 µg/mL | > 100 µg/mL | > 100 µg/mL | Cc1ccc(C2(C)CC(c3ccc(-c4ccccc4)cc3)=CC=C2C=O)o1 (stereo not drawn) | Active | Active | Active | –
2 | > 100 µg/mL | > 100 µg/mL | > 100 µg/mL | O=CC1=CC=C(c2ccc3c(c2)Cc2ccccc2-3)CC1c1ccc([N+](=O)[O-])cc1 (stereo not drawn) | Active | – | – | –
3 | > 100 µg/mL | > 100 µg/mL | > 100 µg/mL | CN(C)c1ccc(C2CC(c3ccc4ccccc4c3)=CC=C2C=O)cc1 (stereo not drawn) | – | – | – | Active
4 | > 100 µg/mL | > 100 µg/mL | > 100 µg/mL | O=CC1=CC=C(c2ccc(-c3ccccc3)cc2)CC1c1ccc([N+](=O)[O-])cc1 (stereo not drawn) | Active | – | – | –
5 | > 100 µg/mL | > 100 µg/mL | > 100 µg/mL | CN(C)c1ccc(-c2cc(-c3ccc(-c4ccccc4)cc3)ccc2C=O)cc1 | – | – | – | –
6 | > 100 µg/mL | > 100 µg/mL | > 100 µg/mL | CC1=CC=C(C=O)C(C)(c2ccc(-c3ccccc3)cc2)C1 (stereo not drawn) | – | – | – | –
7 | > 100 µg/mL | > 100 µg/mL | > 100 µg/mL | CC1CC(c2ccc(-c3ccccc3)cc2)=CC=C1C=O (stereo not drawn) | – | – | – | –

Further lines, the compound ahead of its results:

Row | SMILES | MIC (Escherichia coli) | MIC (Saccharomyces cerevisiae) | MIC (Bacillus subtilis) | Activity (Jurkat) | Activity (PC-12 [1]) | Activity (PC-12 [2]) | Activity (PC-12 [3])
8 | CN(C)c1ccc(C2CC(c3ccc(Cl)s3)=CC=C2C=O)cc1 (stereo not drawn) | > 100 µg/mL | > 100 µg/mL | > 100 µg/mL | Active | – | – | –
9 | CCCCC[C@H]1C(C)=CC=C(C=O)[C@H]1c1ccccc1 | > 100 µg/mL | > 100 µg/mL | > 100 µg/mL | – | – | – | –
10 | CC(C)=CCC/C(C)=C/C[C@H]1C(C)=CC=C(C=O)[C@H]1c1ccc([N+](=O)[O-])cc1 | > 100 µg/mL | > 100 µg/mL | > 100 µg/mL | – | – | – | –
11 | CC(C)=CC[C@@H]1C(C)=CC=C(C=O)[C@H]1c1ccccc1 | > 100 µg/mL | > 100 µg/mL | > 100 µg/mL | – | – | – | –
12 | CC1CC(c2cccs2)=CC=C1C=O (stereo not drawn) | > 100 µg/mL | > 100 µg/mL | > 100 µg/mL | – | – | – | –
